Source: ChEMBL document CHEMBL4251593, “Nontoxic combretafuranone analogues with high in vitro antibacterial activity” (Eur J Med Chem, 2018)
Values after ≈ are worked out from the molar mass of the structure shown.

Experiments:
Escherichia coli [1] = assay: Antibacterial activity against Escherichia coli ATCC 8739 after 24 hrs by microdilution assay; format: functional; settings: ATCC 8739, 24 h
Summary of the method: (§1)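 Broth microdilution in Mueller-Hinton medium buffered to pH 7.4 (±0.2), with DMSO as diluent at no more than 2% final. Compounds were tested as 2-fold serial dilutions from 2000 to 0.488 µmol/l. The inoculum was 0.5 McFarland (1.5×10^8 cfu/ml). Plates were held at 37 °C and read visually at 24 and 48 h. MIC was taken as 95% growth inhibition versus control, determined twice in duplicate.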

Escherichia coli [2] = assay: Antibacterial activity against Escherichia coli ATCC 8739 after 48 hrs by microdilution assay; format: functional; settings: ATCC 8739, 48 h; summary of the method: as §1
K562 [3] = assay: Induction of apoptosis in human K562 cells assessed as caspase 3/7 activity after 24 hrs by caspase-glo luminescent assay; format: cell-based; settings: K562, 24 h
Summary of the method: (§2)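 Cells were seeded at 500 per well in their growth media and exposed to 12 concentrations from 40 µM to 1 nM, delivered from DMSO, in triplicate. After 24 h, caspase-3/7 activity was read by Caspase-Glo luminescence. Data were normalized and ED50 was fitted by variable-slope nonlinear regression.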

Staphylococcus aureus [4] = assay: Antibacterial activity against Staphylococcus aureus ATCC 6538 after 24 hrs by microdilution assay; format: functional; settings: ATCC 6538, 24 h
HL-60 [5] = assay: Cytotoxicity against human HL60 cells assessed as reduction in cell viability after 48 hrs by ATPlite-based luminescent assay; settings: HL-60, 48 h
Summary of the method: (§3)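 Cells were grown […] with 10% FBS, glutamax, NEAA and pen/strep at 37 °C, 5% CO2. Media were DMEM for RPE-1, HepG2 and BJ (BJ plus 10 ng/ml bFGF), F-12K for PC3, and IMDM for K562/HL-60. Cells were seeded at 500 per well and dosed from DMSO at 12 concentrations, 40 µM to 1 nM, in triplicate. After 48 h, intracellular ATP was read by luminescence. ED50 was obtained by variable-slope nonlinear regression.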

Klebsiella pneumoniae [6] = assay: Antibacterial activity against Klebsiella pneumoniae HK11750/08 clinical isolate after 24 hrs by microdilution assay; format: functional; settings: HK11750/08, 24 h
Staphylococcus aureus [7] = assay: Antibacterial activity against Staphylococcus aureus ATCC 6538 after 48 hrs by microdilution assay; format: functional; settings: ATCC 6538, 48 h
HepG2 [8] = assay: Cytotoxicity against human HepG2 cells assessed as reduction in cell viability after 48 hrs by ATPlite-based luminescent assay; settings: HepG2, 48 h; summary of the method: as §3
Pseudomonas aeruginosa [9] = assay: Antibacterial activity against Pseudomonas aeruginosa ATCC 9027 after 24 hrs by microdilution assay; format: functional; settings: ATCC 9027, 24 h; summary of the method: as §1
Enterococcus sp. [10] = assay: Antibacterial activity against Enterococcus sp. HK14365/08 clinical isolate after 48 hrs by microdilution assay; format: functional; settings: HK14365/08, 48 h
[11] = test system: Staphylococcus epidermidis; assay: Antibacterial activity against Staphylococcus epidermidis HK6966/08 clinical isolate after 48 hrs by microdilution assay; format: functional; settings: HK6966/08, 48 h
HepG2 [12] = assay: Induction of apoptosis in human HepG2 cells assessed as caspase 3/7 activity after 24 hrs by caspase-glo luminescent assay; format: cell-based; settings: HepG2, 24 h; summary of the method: as §2
HL-60 [13] = assay: Induction of apoptosis in human HL60 cells assessed as caspase 3/7 activity after 24 hrs by caspase-glo luminescent assay; format: cell-based; settings: HL-60, 24 h; summary of the method: as §2
PC-3 [14] = assay: Cytotoxicity against human PC3 cells assessed as reduction in cell viability after 48 hrs by ATPlite-based luminescent assay; settings: PC-3, 48 h; summary of the method: as §3
Pseudomonas aeruginosa [15] = assay: Antibacterial activity against Pseudomonas aeruginosa ATCC 9027 after 48 hrs by microdilution assay; format: functional; settings: ATCC 9027, 48 h; summary of the method: as §1
Enterococcus sp. [16] = assay: Antibacterial activity against Enterococcus sp. HK14365/08 clinical isolate after 24 hrs by microdilution assay; format: functional; settings: HK14365/08, 24 h
Klebsiella pneumoniae [17] = assay: Antibacterial activity against Klebsiella pneumoniae HK14368/08 clinical isolate after 48 hrs by microdilution assay; format: functional; settings: HK14368/08, 48 h
Klebsiella pneumoniae [18] = assay: Antibacterial activity against Klebsiella pneumoniae HK11750/08 clinical isolate after 48 hrs by microdilution assay; format: functional; settings: HK11750/08, 48 h
BJ = assay: Cytotoxicity against human BJ cells assessed as reduction in cell viability after 48 hrs by ATPlite-based luminescent assay; summary of the method: as §3
TERT-RPE1 [19] = assay: Induction of apoptosis in human RPE1 cells assessed as caspase 3/7 activity after 24 hrs by caspase-glo luminescent assay; format: cell-based; settings: RPE-1, 24 h; summary of the method: as §2
Staphylococcus aureus [20] = assay: Antibacterial activity against methicillin-resistant Staphylococcus aureus HK5996/08 clinical isolate after 24 hrs by microdilution assay; format: functional; settings: HK5996/08, 24 h
Klebsiella pneumoniae [21] = assay: Antibacterial activity against Klebsiella pneumoniae HK14368/08 clinical isolate after 24 hrs by microdilution assay; format: functional; settings: HK14368/08, 24 h
K562 [22] = assay: Cytotoxicity against human K562 cells assessed as reduction in cell viability after 48 hrs by ATPlite-based luminescent assay; settings: K562, 48 h; summary of the method: as §3
[23] = test system: Staphylococcus epidermidis; assay: Antibacterial activity against Staphylococcus epidermidis HK6966/08 clinical isolate after 24 hrs by microdilution assay; format: functional; settings: HK6966/08, 24 h
PC-3 [24] = assay: Induction of apoptosis in human PC3 cells assessed as caspase 3/7 activity after 24 hrs by caspase-glo luminescent assay; format: cell-based; settings: PC-3, 24 h; summary of the method: as §2
Staphylococcus aureus [25] = assay: Antibacterial activity against methicillin-resistant Staphylococcus aureus HK5996/08 clinical isolate after 48 hrs by microdilution assay; format: functional; settings: HK5996/08, 48 h
TERT-RPE1 [26] = assay: Cytotoxicity against human RPE1 cells assessed as reduction in cell viability after 48 hrs by ATPlite-based luminescent assay; settings: RPE-1, 48 h; summary of the method: as §3
MCF7 = assay: Cytotoxicity against human MCF7 cells assessed as reduction in cell viability after 48 hrs by ATPlite-based luminescent assay; settings: MCF7, 48 h

SMILES | MIC95 (Escherichia coli [1]) [µM] | MIC95 (Escherichia coli [2]) [µM] | IC50 (K562 [3]) [µM] | MIC95 (Staphylococcus aureus [4]) [µM] | IC50 (HL-60 [5]) [µM] | MIC95 (Klebsiella pneumoniae [6]) [µM] | MIC95 (Staphylococcus aureus [7]) [µM] | IC50 (HepG2 [8]) [µM] | MIC95 (Pseudomonas aeruginosa [9]) [µM] | MIC95 (Enterococcus sp. [10]) [µM] | MIC95 [11] [µM] | IC50 (HepG2 [12]) [µM] | IC50 (HL-60 [13]) [µM] | IC50 (PC-3 [14]) [µM] | MIC95 (Pseudomonas aeruginosa [15]) [µM] | MIC95 (Enterococcus sp. [16]) [µM] | MIC95 (Klebsiella pneumoniae [17]) [µM] | MIC95 (Klebsiella pneumoniae [18]) [µM] | IC50 (BJ) [µM] | IC50 (TERT-RPE1 [19]) [µM] | other results
COc1ccc(C2=C(c3ccc(Br)cc3)C(=O)OC2)cc1 | > 1000 | > 1000 | > 40 | > 1000 | 0.83 | > 1000 | > 1000 | > 40 | > 1000 | > 1000 | > 1000 | > 40 | 2.18 | > 40 | > 1000 | > 1000 | > 1000 | > 1000 | > 40 | 56.4 | MIC95 (Staphylococcus aureus [20]): > 1000 µM; MIC95 (Klebsiella pneumoniae [21]): > 1000 µM; IC50 (K562 [22]): 0.53 µM; MIC95 [23]: 1000 µM (≈ 345 µg/mL); IC50 (PC-3 [24]): > 40 µM; MIC95 (Staphylococcus aureus [25]): > 1000 µM; IC50 (TERT-RPE1 [26]): 3.35 µM; IC50 (MCF7): 14.3 µM
O=C1OCC(c2ccc3c(c2)OCO3)=C1c1ccc2c(c1)OCO2 | > 125 | > 125 | > 40 | > 125 | 17.4 | > 125 | > 125 | > 40 | > 125 | > 125 | > 125 | > 40 | > 40 | > 40 | > 125 | > 125 | > 125 | > 125 | > 40 | > 40 | MIC95 (Staphylococcus aureus [20]): > 125 µM; MIC95 (Klebsiella pneumoniae [21]): > 125 µM; IC50 (K562 [22]): 16 µM; MIC95 [23]: > 125 µM; IC50 (PC-3 [24]): > 40 µM; MIC95 (Staphylococcus aureus [25]): > 125 µM; IC50 (TERT-RPE1 [26]): 35.5 µM; IC50 (MCF7): > 40 µM
COc1ccc(C2=C(c3ccc(OC)c(OC)c3)COC2=O)cc1 | > 125 | > 125 | > 40 | > 125 | > 40 | > 125 | > 125 | > 40 | > 125 | > 125 | > 125 | > 40 | > 40 | 15.9 | > 125 | > 125 | > 125 | > 125 | > 40 | > 40 | MIC95 (Staphylococcus aureus [20]): > 125 µM; MIC95 (Klebsiella pneumoniae [21]): > 125 µM; IC50 (K562 [22]): > 40 µM; MIC95 [23]: > 125 µM; IC50 (PC-3 [24]): > 40 µM; MIC95 (Staphylococcus aureus [25]): > 125 µM; IC50 (TERT-RPE1 [26]): > 40 µM; IC50 (MCF7): > 40 µM
COc1ccc(C2=C(c3c(Cl)cccc3Cl)C(=O)OC2)cc1 | > 500 | > 500 | 16.2 | 62.5 (≈ 20.9 µg/mL) | 15.1 | > 500 | 125 (≈ 41.9 µg/mL) | > 40 | > 500 | > 500 | 250 (≈ 83.8 µg/mL) | > 40 | 12.5 | > 40 | > 500 | > 500 | > 500 | > 500 | > 40 | > 40 | MIC95 (Staphylococcus aureus [20]): > 500 µM; MIC95 (Klebsiella pneumoniae [21]): > 500 µM; IC50 (K562 [22]): 14.4 µM; MIC95 [23]: 125 µM (≈ 41.9 µg/mL); IC50 (PC-3 [24]): > 40 µM; MIC95 (Staphylococcus aureus [25]): > 500 µM; IC50 (TERT-RPE1 [26]): > 40 µM; IC50 (MCF7): > 40 µM
